An excerpt weighted towards active compounds, which were near 5.3% of everything screened.
T cruzi repl: inhibitors of intracellular T. cruzi growth, primary screen, luminescence, NIH3T3 host cells; T. cruzi beta-gal in NIH3T3, 90 h; inhibition, % (no concentration beside the values); 300,000 tested, 1.4% active;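 active = mean inhibition across valid replicates above about 55%, limit read from the data; inconclusive = mean below that limit but half or more replicates reach it; inactive = mean below it, under half of replicates reach it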;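 also: signal also drops with host cell toxicity which is not excluded here; higher percent means less beta-gal luminescence so fewer parasites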
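Read-out: Parasite load inhibition, % | Test system: Mouse NIH/3T3 fibroblasts infected with β-gal-expressing T. cruzi Tulahuen C4 | Amount: 5,000 cells/well | Medium: DMEM, 2% fetal bovine serum | Signal: GalScreen β-gal luminescence, detergent lysis, 60 min | Timing: 3 h attach, ≥90 h co-culture | Also added: Tulahuen C4 trypomastigotes, 5000/well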
NLRP3 yeast inh: NALP3 inflammasome inhibitors in reconstituted yeast, primary screen, luminescence, uHTS; Yeast reconstituted NLRP3/ASC/caspase-1, beta-gal luminescence, 24 h; inhibition, % at 10 µM; 330,000 tested, 0.39% active;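 active = inhibition of 50% or more; inactive = inhibition below 50%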
Calb FLC: C. albicans growth inhibition with fluconazole, primary screen, CaCi-2 strain, Alamar Blue fluorescence. C. albicans CaCi-2 + fluconazole, 48 h. growth inhibition, % (concentration not given with the values). 300,000 tested, 0.57% active. AID 1979, 2009;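 active = growth inhibition above about 58% in most replicates, limit read from the data, passing the limit was not always enough; inconclusive = exactly half the replicates above a set limit; inactive = most replicates below a set limit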;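 also: all wells also contain fluconazole at 8 µg/ml as a sub-toxic cotreatment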
Mdm2-MdmX inh: inhibitors of human Mdm2-MdmX association, primary screen, cell-based, luminescence, split luciferase, SaOS-2, uHTS; Protein Mdm4 (Homo sapiens) + E3 ubiquitin-protein ligase Mdm2 (Homo sapiens), …; SaOS-2 split-luciferase Mdm2/MdmX complementation; inhibition, % at 8 µM; 330,000 tested, 3% active;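 active = inhibition of at least 50% at 8 µM in the primary screen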
Target sequence (O15151 whole entry, looked up): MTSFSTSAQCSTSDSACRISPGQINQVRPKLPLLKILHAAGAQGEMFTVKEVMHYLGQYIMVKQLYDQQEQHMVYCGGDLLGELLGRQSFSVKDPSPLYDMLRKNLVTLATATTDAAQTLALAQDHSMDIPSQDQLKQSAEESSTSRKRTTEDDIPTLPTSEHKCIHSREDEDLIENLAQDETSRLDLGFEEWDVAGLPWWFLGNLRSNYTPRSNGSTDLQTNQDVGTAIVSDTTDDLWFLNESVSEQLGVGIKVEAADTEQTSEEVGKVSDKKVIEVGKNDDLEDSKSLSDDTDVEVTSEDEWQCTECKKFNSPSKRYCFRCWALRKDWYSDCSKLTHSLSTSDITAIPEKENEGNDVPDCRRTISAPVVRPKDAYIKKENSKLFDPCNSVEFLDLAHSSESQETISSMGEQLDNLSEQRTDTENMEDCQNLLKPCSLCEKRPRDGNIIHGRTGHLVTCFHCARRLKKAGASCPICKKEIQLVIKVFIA
Target sequence (Q00987 whole entry, looked up): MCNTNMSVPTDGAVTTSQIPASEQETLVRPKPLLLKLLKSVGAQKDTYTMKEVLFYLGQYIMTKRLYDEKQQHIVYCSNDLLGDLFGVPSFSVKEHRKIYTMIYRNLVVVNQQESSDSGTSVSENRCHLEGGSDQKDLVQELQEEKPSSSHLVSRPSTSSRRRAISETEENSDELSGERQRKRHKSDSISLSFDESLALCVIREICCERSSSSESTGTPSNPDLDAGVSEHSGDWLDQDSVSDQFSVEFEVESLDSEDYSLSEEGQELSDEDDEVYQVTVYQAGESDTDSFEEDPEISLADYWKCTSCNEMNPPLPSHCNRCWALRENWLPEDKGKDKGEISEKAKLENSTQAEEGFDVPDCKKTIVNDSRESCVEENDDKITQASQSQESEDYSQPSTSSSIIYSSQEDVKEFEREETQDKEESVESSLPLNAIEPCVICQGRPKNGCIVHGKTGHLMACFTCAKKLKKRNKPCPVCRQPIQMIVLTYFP
Beta cell apopt: inhibitors of cytokine-induced beta cell apoptosis, primary screen, luminescence. INS-1E cytokine-induced death, ATP luminescence, 48 h; percent of positive-control rescue, neutral wells zero. protection from apoptosis, % (concentration not given with the values). 300,000 tested, 0.8% active;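 active = Every replicate reaches about 75%, or at least half do and their mean reaches it too, limit read from the data; inconclusive = At least half of replicates reach the limit but their mean does not; inactive = Under half of replicates reach the limit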;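 also: higher means more ATP so stronger rescue from cytokine killing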
CSC inhib: cancer stem cell viability inhibitors, primary screen, luminescence. inhibition, % at 7.5 µM. 300,000 tested, 1.1% active. cancer stem cell-like cells viability. AID 2717, 2010; in the data active = inhibition above about 75%; inconclusive = no clear call, values can overlap the other calls; tested in HMLE shEcad cells
Mdm2 MdmX conf: Mdm2-MdmX complex disruptors, retested hits, confirmation, luminescence, single concentration; inhibition, % at 8 µM; 10,000 tested, 55% active; AID 489028, 2010; Mdm2-MdmX binding, luminescent assay; shares compounds with Mdm2-MdmX inh; in the data active = inhibition above about 40%
Full FLuc ctr: full-length luciferase signal inhibition, confirmation, counter-screen for Mdm2/MdmX interaction inhibitor project, cell-based, single concentration, SaOS-2 | AID 504607, 2011 | shares compounds with Mdm2-MdmX inh | SaOS-2 full-length luciferase counterscreen, luminescence | 6,200 tested, 77% active | inhibition, % at 8 µM;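 active = mean inhibition at 8 µM reaching about 37%, which flags the compound as non-specific, limit read from the data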;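 also: p53-null SaOS-2 cells with luciferase driven by a doxycycline-inducible promoter; compound on cells about two nights before reading with doxycycline added after day one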
Hits are given with their value; . = inactive; ? = inconclusive; / = no result shown; ! = a repeat was not active.

SMILES	T cruzi repl	NLRP3 yeast inh	Calb FLC	Mdm2-MdmX inh	Beta cell apopt	CSC inhib	Mdm2 MdmX conf	Full FLuc ctr
O=C(NNC(=O)c1ccccc1O)c1ccc(NS(=O)(=O)c2ccc(F)c(F)c2)cc1	.	.	.	.	/	.	/	/
CC(C)=CC(=O)Nc1ccc(Cl)cc1	.	.	.	.	.	.	/	/
CNc1nc(Nc2ccc(C)c(Cl)c2)c2cnn(C)c2n1	.	.	.	.	.	.	/	/
O=C(CCl)N1CCN(C(=O)C2COc3ccccc3O2)CC1 (centres undefined)	/	.	/	67	.	.	.	/
CCOc1ccc(C2C(C(=O)C3CC3)N3C=C(C#N)C=CC3C2(C#N)C#N)cc1 (centres undefined)	.	.	.	.	.	.	/	/
Cc1nc(SCC(=O)Nc2nccs2)c(C#N)c(C)c1C	/	.	/	68	.	/	51	110
O=C(CSc1nc2ccccc2c(=O)n1-c1ccccc1)N1CCc2ccccc21	.	.	.	54.9	.	.	68.0	80.6
COC(=O)CSC1=C(C#N)C(c2ccc(F)cc2)CC(=O)N1 (centres undefined)	.	.	.	.	.	.	/	/
COc1cc(/C=N/NC(=O)c2cc(-c3cccn3C)n[nH]2)cc(OC)c1OC	.	.	.	.	.	.	/	/
COc1ccc2[nH]c3c(c2c1)CCN1C(=O)C(CC(=O)NCC24CC5CC(CC(C5)C2)C4)C[C@H](C(=O)N2CCCCC2)[C@@]31C (some centres undefined)	/	/	/	.	/	/	/	/
CC(C)N(C(=O)[C@H]1C[C@H](CC(=O)NCC23CC4CC(CC(C4)C2)C3)C(=O)N2CCc3c([nH]c4cc(-c5ccco5)ccc34)[C@]12C)C(C)C	/	/	/	69.8	/	/	.	/
O=C(N/N=C\c1c(O)ccc2ccccc12)c1ccc(S(=O)(=O)N2CCCCC2)cc1	57.7	.	?	83.4	96.7	100.2	86.4	54.6
Cc1ccc(S(=O)(=O)c2c(N)n(-c3ccccc3)c3nc4ccccc4nc23)cc1	.	.	.	.	.	.	/	/
COc1ccc(-c2nc(CN3CCN(c4cc(C)nc(C)c4)CC3)c(C)o2)c2ccccc12	.	.	84	97	.	.	48	.
O=C(CC1CS(=O)(=O)CC1CC(=O)Nc1ccc2c(c1)OCCO2)Nc1ccc2c(c1)OCCO2 (centres undefined)	.	.	.	63.2	.	.	76.6	90.0
O=C(NCc1ccccc1)C1=C[C@@H](c2ccc(C(F)(F)F)cc2)C[C@@H](OCCCCO)O1	.	.	.	.	.	.	/	/
COc1ccc(C[C@H]2CN3C(=NC[C@H]3Cc3ccccc3)N2CCNC(=O)c2ccc(C)c(Br)c2)cc1	.	.	.	95	.	.	55	37
OC(COc1ccc(CNCCc2ccccc2F)cc1)CN1CCCCC1 (centres undefined)	.	.	.	55	.	103	40	54
c1cc2c3c(cccc3c1)NC1(CCC3(CC1)Nc1cccc4cccc(c14)N3)N2	59.1	.	.	72.2	.	.	.	/
O=C(c1ccc2c(c1)OCCO2)C1CCN(C(=O)Nc2ccccc2F)CC1	.	.	.	.	.	/	/	/
COc1cccc(/C=C2\SC(=S)N(CCC(=O)N3CCCCC3)C2=O)c1	.	.	.	86.1	.	.	53.2	71.1
CC[n+]1c(/C=C2/C=C(C)CC(C)C2)sc2ccccc21 (centres undefined)	.	.	.	.	.	.	/	/
CCCOC(=O)c1ccc(NC(=O)C2C3C=CC(O3)C2C(=O)O)cc1 (centres undefined)	.	.	.	.	.	/	/	/
CC(C)NC(=S)N=Nc1c(O)[nH]c2ccc(C(C)C)cc12	59.3	.	.	54.9	.	.	.	51.4
CN(Cc1ccccc1)CC(O)COc1ccc(CNCCc2cccnc2)cc1 (centres undefined)	.	.	.	.	.	.	/	/
SMILES	T cruzi repl	NLRP3 yeast inh	Calb FLC	Mdm2-MdmX inh	Beta cell apopt	CSC inhib	Mdm2 MdmX conf	Full FLuc ctr
CC1CCN(C(=O)CCN2C(=O)/C(=C/c3cccs3)SC2=S)CC1	.	.	.	82.8	.	.	46.0	.
CCN(CC)c1ccc(/C=C(/C#N)c2nc3ccccc3[nH]2)c(OC(C)C)c1	.	.	.	80	.	.	77	88
COc1cc2c(cc1OC)C(C)N(C(=O)c1cc3c(C)cc(C)cc3[nH]1)CC2 (centres undefined)	.	.	.	67	.	.	73	48
Cc1ccc(NC(=O)NCCCN2CCCC2=O)cc1Cl	.	.	.	.	.	.	/	/
Cc1cc(C)nc(SCC(=O)N(C)CC(=O)Nc2ccccc2Br)n1	.	.	.	.	.	.	/	/
COC(=O)c1sc2nc[nH]c(=O)c2c1C	.	.	.	.	.	.	/	/
COc1c(Cl)cc(Cl)cc1/C=N/NC(=O)c1nnn(-c2nonc2N)c1CN1CCC(C)CC1	.	.	.	.	.	.	/	/
COc1ccc(NC(=O)Cn2nnc(C(=O)Nc3ccc(F)c(Cl)c3)c2N)cc1	.	.	.	59	.	.	.	83
CC(=O)N1CCC2(CC1)C/C(=N\NC(=S)Nc1ccccc1C)c1cc(O)ccc1O2	.	.	.	.	.	.	/	/
Nc1nc(Nc2ccccc2)sc1C(=O)c1ccccc1	/	.	.	62	.	.	.	/
COc1ccc(C2=NN(C(=O)/C=C/c3ccccc3)C(c3ccccc3)C2)c(OC(C)=O)c1 (centres undefined)	.	.	.	58	.	.	.	/
O=C(Cc1ccccc1)Nc1ccc2c(c1)OC1(CCCC1)O2	/	.	/	.	.	.	/	/
COc1ccc(NC(=O)C(=O)NCCC2CCCCN2S(=O)(=O)c2cccs2)cc1 (centres undefined)	.	.	.	52.5	/	.	73.3	74.8
CC(C)C(=O)NC(c1ccco1)c1ccc2cccnc2c1O (centres undefined)	.	.	97.9	82.0	116.8	.	63.9	.
Cc1c(N=C2N=C(NC(=O)c3ccc(F)cc3)c3ccccc32)c(=O)n(-c2ccccc2)n1C	.	.	.	81	.	.	.	/
COCC(=O)Oc1c(S(=O)(=O)c2ccc(C)cc2)c(C)nn1-c1ccccc1	.	.	.	.	.	.	/	/
O=C(Cn1c(=O)oc2cc(S(=O)(=O)N3CCCCC3)ccc21)N1CCc2ccccc21	.	.	.	59	.	.	.	/

Compound activity: PubChem, several laboratories
